Measurements from ChEMBL document CHEMBL1667757, “Efficient and novel one-pot synthesis of antifungal active 1-substituted-8-aryl-3-alkyl/aryl-4H-pyrazolo[4,5-f][1,2,4]triazolo[4,3-b][1,2,4]triazepines using solid support” (2011).

Columns and labels:
Format in all cases: functional
Aspergillus flavus [1] = assay: Antifungal activity against Aspergillus flavus at 500 ug after 24 hrs by paper disc technique; conditions: for zone of inhibition at 500 µg/disc: Aspergillus flavus, 24 h, read-out: DIZ
Outline: (§1)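 Paper disc diffusion on double-layer potato dextrose agar: 15 mL sterile base topped with 15 mL medium seeded at 40 °C with spores from ten-day cultures; streptomycin added to prevent bacterial growth. Compounds dissolved in DMF at 500 or 1000 µg/mL and applied to 6 mm filter paper discs on chilled seeded plates. Plates incubated at 28 ± 2 °C. Inhibition zone measured from disc centre at 24 h, percent inhibition calculated as (C − T)/C × 100. Fluconazole at same concentrations served as standard.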

Aspergillus niger [2] = assay: Antifungal activity against Aspergillus niger at 1000 ug after 24 hrs by paper disc technique; conditions: for zone of inhibition at 1000 µg/disc: Aspergillus niger, 24 h, read-out: DIZ; outline: as §1
Aspergillus flavus [3] = assay: Antifungal activity against Aspergillus flavus at 1000 ug after 24 hrs by paper disc technique; conditions: for zone of inhibition at 1000 µg/disc: Aspergillus flavus, 24 h, read-out: DIZ; outline: as §1
Rhizopus [4] = assay: Antifungal activity against Rhizopus species at 500 ug after 24 hrs by paper disc technique; conditions: for zone of inhibition at 500 µg/disc: Rhizopus, 24 h, read-out: DIZ; outline: as §1
Penicillium sp. [5] = assay: Antifungal activity against Penicillium species at 1000 ug after 24 hrs by paper disc technique; conditions: for zone of inhibition at 1000 µg/disc: Penicillium sp., 24 h, read-out: DIZ; outline: as §1
Aspergillus niger [6] = assay: Antifungal activity against Aspergillus niger at 500 ug after 24 hrs by paper disc technique; conditions: for zone of inhibition at 500 µg/disc: Aspergillus niger, 24 h, read-out: DIZ; outline: as §1
Rhizopus [7] = assay: Antifungal activity against Rhizopus species at 1000 ug after 24 hrs by paper disc technique; conditions: for zone of inhibition at 1000 µg/disc: Rhizopus, 24 h, read-out: DIZ; outline: as §1
Penicillium sp. [8] = assay: Antifungal activity against Penicillium species at 500 ug after 24 hrs by paper disc technique; conditions: for zone of inhibition at 500 µg/disc: Penicillium sp., 24 h, read-out: DIZ; outline: as §1

Row | SMILES | Activity (Aspergillus flavus [1]) [%] | zone of inhibition at 500 µg/disc (Aspergillus flavus [1]) [mm] | percent inhibition (Aspergillus niger [2]) [%] | zone of inhibition at 1000 µg/disc (Aspergillus niger [2]) [mm] | percent growth inhibition (Aspergillus flavus [3]) [%] | zone of inhibition at 1000 µg/disc (Aspergillus flavus [3]) [mm] | Activity (Rhizopus [4]) [%] | zone of inhibition at 500 µg/disc (Rhizopus [4]) [mm] | percent inhibition (Penicillium sp. [5]) [%] | zone of inhibition at 1000 µg/disc (Penicillium sp. [5]) [mm] | Activity (Aspergillus niger [6]) [%] | zone of inhibition at 500 µg/disc (Aspergillus niger [6]) [mm] | Activity (Rhizopus [7]) [%] | zone of inhibition at 1000 µg/disc (Rhizopus [7]) [mm] | Activity (Penicillium sp. [8]) [%] | zone of inhibition at 500 µg/disc (Penicillium sp. [8]) [mm]
1 | OC(Cn1cncn1)(Cn1cncn1)c1ccc(F)cc1F [FLUCONAZOLE] | 58.33 | 35 | 80 | 48 | 70 | 42 | 63.33 | 38 | 90 | 54 | 70 | 42 | 70 | 42 | 86.66 | 52
2 | O=[N+]([O-])c1ccc(-c2nnc3n2Nc2c(c(-c4ccc(Br)cc4)nn2-c2ccccc2)C=N3)cc1 | 31.33 | 18 | 3.33 | 2 | 13.33 | 8 | 40 | 24 | 8.33 | 5 | 23.33 | 14 | 35.36 | 21 | 3.33 | 2
3 | Brc1ccc(-c2nn(-c3ccccc3)c3c2C=Nc2nnc(Cc4ccccc4)n2N3)cc1 | 33.33 | 20 | 23.33 | 14 | 13.33 | 8 | 46.66 | 28 | – | – | 3.33 | 2 | 40 | 24 | 8.33 | 5
4 | Clc1ccc(-c2nnc3n2Nc2c(c(-c4ccc(Br)cc4)nn2-c2ccccc2)C=N3)cc1 | 36.66 | 22 | 35.36 | 21 | 40 | 24 | 60.66 | 40 | 13.33 | 8 | 53.33 | 32 | 53.33 | 32 | 15 | 9
5 | O=[N+]([O-])c1ccc(-c2nn(-c3ccccc3)c3c2C=Nc2nnc(-c4ccccc4)n2N3)cc1 | 40 | 24 | 33.33 | 20 | 36.66 | 22 | 65 | 39 | 15 | 9 | 51.66 | 31 | 66.66 | 36 | 12.98 | 7
6 | C1=Nc2nnc(-c3ccccc3)n2Nc2c1c(-c1ccccc1)nn2-c1ccccc1 | 35.36 | 21 | 51.66 | 31 | 35.36 | 21 | 66.66 | 36 | 3.33 | 2 | 33.33 | 20 | 65 | 39 | 8.33 | 5
